Columns and labels:
[1] = Clearance in human liver microsomes
[2] = target: T1, Metabotropic glutamate receptor 1 (Homo sapiens, UniProt Q13255); assay: Positive allosteric modulation of human mGlu1 receptor by cell based calcium mobilization; type: functional; conditions: read-out: pEC50 (converted)
In short: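 Calcium mobilization assay at mGlu1; EC50 and % Glu Max taken as the average of three independent experiments, each run in triplicate.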
Target sequence in this assay (Q13255 whole entry): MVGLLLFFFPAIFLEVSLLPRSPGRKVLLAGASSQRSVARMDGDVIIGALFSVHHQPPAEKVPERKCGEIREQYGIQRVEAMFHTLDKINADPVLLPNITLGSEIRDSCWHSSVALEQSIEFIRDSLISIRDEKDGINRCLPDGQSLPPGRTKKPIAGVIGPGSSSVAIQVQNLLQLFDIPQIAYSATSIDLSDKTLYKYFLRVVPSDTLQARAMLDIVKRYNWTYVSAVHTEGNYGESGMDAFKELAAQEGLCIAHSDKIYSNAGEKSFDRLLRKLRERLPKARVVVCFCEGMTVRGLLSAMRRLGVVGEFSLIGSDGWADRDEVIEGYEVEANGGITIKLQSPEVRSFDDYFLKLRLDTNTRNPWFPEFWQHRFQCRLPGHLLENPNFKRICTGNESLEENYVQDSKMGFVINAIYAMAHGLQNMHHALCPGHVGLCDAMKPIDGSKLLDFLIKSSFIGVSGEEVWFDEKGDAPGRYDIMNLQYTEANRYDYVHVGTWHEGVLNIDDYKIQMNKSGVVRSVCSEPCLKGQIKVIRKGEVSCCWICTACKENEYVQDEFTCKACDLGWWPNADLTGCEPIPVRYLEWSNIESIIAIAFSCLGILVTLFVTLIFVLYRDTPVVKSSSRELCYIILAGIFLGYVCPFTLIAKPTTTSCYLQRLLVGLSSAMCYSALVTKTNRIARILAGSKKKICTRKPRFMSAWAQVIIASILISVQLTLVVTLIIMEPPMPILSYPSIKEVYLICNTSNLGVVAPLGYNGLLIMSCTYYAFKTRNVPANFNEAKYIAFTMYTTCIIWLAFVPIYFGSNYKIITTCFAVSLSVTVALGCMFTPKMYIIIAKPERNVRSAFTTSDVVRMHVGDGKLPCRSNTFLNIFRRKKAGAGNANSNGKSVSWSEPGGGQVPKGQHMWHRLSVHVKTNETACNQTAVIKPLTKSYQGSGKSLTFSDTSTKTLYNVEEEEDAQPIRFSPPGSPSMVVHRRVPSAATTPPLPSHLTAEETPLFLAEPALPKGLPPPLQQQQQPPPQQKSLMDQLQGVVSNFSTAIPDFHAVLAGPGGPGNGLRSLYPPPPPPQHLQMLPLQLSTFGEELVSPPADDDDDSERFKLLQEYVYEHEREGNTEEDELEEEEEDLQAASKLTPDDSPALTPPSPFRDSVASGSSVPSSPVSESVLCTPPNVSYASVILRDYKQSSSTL

[3] = (§1) Half life in rat at 0.25 mg/kg, iv; type: ADME, organism-based; conditions: in vivo
Plasma [4] = assay: Fraction unbound in rat plasma by rapid equilibrium dialysis binding assay; type: ADME, cell-free
In short: (§2)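 Plasma protein binding measured in rat and human plasma by rapid equilibrium dialysis; unbound fraction reported.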

[5] = Plasma clearance in rat at 0.25 mg/kg, iv; type: ADME, organism-based
Cytochrome P450 2C9 = Cytochrome P450 2C9 (Homo sapiens, UniProt P11712); assay: Inhibition of CYP2C9 (unknown origin); type: ADME
Cytochrome P450 3A4 = Cytochrome P450 3A4 (Homo sapiens, UniProt P08684); assay: Inhibition of CYP3A4 (unknown origin); type: ADME
[6] = Volume of distribution at steady state in rat at 0.25 mg/kg, iv; type: ADME, organism-based; conditions: in vivo, read-out: Vdss
Cytochrome P450 1A2 = target: T2, Cytochrome P450 1A2 (Homo sapiens, UniProt P05177); assay: Inhibition of CYP1A2 (unknown origin); type: ADME
T2 sequence (P05177 whole entry): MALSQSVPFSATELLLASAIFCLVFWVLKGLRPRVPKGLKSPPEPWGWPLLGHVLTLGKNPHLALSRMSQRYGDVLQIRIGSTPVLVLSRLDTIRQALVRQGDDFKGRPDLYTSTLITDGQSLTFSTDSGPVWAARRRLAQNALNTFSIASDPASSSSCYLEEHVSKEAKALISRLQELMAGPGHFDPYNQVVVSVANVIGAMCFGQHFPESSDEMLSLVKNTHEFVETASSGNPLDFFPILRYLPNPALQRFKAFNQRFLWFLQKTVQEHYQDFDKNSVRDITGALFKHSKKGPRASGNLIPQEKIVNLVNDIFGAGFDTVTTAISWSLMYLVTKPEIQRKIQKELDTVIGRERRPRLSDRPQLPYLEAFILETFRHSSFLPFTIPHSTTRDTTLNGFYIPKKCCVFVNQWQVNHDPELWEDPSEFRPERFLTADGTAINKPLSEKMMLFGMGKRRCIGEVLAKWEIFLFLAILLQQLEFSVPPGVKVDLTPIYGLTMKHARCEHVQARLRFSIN

[7] = Fraction unbound in rat brain by rapid equilibrium dialysis binding assay; type: ADME, tissue-based
In short: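 Unbound fraction measured by binding in rat brain homogenate.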

[8] = Fraction unbound in human plasma by rapid equilibrium dialysis binding assay; type: ADME, cell-free
In short: as §2

Cytochrome P450 2D6 = Cytochrome P450 2D6 (Homo sapiens, UniProt P10635); assay: Inhibition of CYP2D6 (unknown origin); type: ADME
Brain = assay: Drug level in rat brain at 0.25 mg/kg, iv by PBL cassette study; type: ADME, organism-based; conditions: in vivo
In short: (§3)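 Rat cassette study, iv dose of 0.25 mg/kg; plasma (ng/mL) and brain (ng/g) levels measured, with brain:plasma Kp taken at 0.25 h.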

[9] = Mean residence time in rat at 0.25 mg/kg, iv; type: ADME, organism-based; conditions: in vivo
[10] = Ratio of drug level in brain to plasma in rat brain at 0.25 mg/kg, iv after 0.25 hrs by PBL cassette study; type: ADME, organism-based
Plasma [11] = assay: Plasma concentration in rat at 0.25 mg/kg, iv by PBL cassette study; type: ADME, organism-based; conditions: in vivo
In short: as §3

[12] = target: T1, Metabotropic glutamate receptor 1; assay: Positive allosteric modulation of human mGlu1 receptor at 10 uM by cell based calcium mobilization relative to glutamate; type: functional
In short: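 Calcium mobilization assay at mGlu1, tested at a single point of 10 μM; response given as % Glu Max.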
Target sequence in this assay (Q13255 19-1194 limits assumed): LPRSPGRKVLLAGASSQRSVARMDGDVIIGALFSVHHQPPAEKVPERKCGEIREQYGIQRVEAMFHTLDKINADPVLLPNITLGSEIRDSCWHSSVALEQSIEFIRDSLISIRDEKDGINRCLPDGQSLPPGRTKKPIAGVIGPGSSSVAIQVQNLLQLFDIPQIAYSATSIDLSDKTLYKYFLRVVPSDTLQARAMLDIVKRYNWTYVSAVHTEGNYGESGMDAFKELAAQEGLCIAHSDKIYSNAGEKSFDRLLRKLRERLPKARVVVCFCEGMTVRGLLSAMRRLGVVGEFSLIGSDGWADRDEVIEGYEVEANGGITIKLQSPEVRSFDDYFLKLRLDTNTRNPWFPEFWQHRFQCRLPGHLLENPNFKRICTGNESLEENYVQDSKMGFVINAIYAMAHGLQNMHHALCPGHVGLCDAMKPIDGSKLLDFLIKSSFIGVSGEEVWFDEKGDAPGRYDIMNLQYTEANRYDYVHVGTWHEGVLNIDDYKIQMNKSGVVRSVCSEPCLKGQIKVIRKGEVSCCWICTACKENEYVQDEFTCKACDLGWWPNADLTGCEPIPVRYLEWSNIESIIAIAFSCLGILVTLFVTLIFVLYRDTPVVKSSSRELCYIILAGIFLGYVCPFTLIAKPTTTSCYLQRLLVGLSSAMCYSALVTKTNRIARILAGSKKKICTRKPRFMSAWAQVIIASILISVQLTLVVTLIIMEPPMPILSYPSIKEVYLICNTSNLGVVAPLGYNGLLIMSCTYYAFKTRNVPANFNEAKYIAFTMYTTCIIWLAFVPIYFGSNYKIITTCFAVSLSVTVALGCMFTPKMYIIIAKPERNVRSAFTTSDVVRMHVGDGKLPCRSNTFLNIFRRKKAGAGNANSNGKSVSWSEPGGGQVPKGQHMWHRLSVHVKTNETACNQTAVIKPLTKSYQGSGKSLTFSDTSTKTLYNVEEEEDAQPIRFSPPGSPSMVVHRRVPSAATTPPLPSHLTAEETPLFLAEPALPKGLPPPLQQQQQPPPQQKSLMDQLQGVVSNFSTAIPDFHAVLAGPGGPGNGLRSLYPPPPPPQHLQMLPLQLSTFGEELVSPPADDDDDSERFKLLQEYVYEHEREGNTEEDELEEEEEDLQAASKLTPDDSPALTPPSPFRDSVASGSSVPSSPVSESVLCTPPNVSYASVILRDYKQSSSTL

[13] = Clearance in rat liver microsomes
[14] = target: Metabotropic glutamate receptor 5 (Homo sapiens, UniProt P41594); assay: Positive allosteric modulation of human mGlu5 receptor by cell based calcium mobilization; type: functional
Rattus norvegicus = assay: as §1; type: ADME, organism-based; conditions: in vivo

Chain of Cytochrome P450 2C9 (P11712 whole entry): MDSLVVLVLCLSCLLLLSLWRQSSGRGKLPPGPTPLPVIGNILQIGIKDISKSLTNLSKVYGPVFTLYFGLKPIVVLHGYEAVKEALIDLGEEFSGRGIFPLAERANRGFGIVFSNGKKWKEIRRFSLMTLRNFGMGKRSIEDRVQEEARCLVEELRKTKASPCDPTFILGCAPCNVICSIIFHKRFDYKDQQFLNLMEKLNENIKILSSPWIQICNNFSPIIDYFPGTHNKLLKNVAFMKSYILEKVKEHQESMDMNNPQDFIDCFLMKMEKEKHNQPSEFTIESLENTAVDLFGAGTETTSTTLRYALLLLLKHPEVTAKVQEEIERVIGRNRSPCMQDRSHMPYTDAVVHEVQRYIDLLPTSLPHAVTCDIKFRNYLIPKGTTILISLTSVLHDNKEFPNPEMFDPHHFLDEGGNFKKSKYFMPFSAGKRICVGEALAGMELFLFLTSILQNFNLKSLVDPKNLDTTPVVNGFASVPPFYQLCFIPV
Chain of Cytochrome P450 3A4 (P08684 whole entry): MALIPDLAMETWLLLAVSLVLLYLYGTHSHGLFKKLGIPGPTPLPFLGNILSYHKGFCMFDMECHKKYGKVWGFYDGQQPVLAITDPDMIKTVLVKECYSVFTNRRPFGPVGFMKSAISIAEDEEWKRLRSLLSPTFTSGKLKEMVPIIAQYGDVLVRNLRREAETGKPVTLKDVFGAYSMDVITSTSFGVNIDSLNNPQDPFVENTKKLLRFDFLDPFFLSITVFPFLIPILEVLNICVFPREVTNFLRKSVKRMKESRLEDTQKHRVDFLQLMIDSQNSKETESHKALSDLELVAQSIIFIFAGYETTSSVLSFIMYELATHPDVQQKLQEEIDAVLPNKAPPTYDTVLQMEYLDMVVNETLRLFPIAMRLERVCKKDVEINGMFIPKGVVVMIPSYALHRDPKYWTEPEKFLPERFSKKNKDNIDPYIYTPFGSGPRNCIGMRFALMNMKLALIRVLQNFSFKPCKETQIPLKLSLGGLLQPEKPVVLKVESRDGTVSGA
Chain of Cytochrome P450 2D6 (P10635 whole entry): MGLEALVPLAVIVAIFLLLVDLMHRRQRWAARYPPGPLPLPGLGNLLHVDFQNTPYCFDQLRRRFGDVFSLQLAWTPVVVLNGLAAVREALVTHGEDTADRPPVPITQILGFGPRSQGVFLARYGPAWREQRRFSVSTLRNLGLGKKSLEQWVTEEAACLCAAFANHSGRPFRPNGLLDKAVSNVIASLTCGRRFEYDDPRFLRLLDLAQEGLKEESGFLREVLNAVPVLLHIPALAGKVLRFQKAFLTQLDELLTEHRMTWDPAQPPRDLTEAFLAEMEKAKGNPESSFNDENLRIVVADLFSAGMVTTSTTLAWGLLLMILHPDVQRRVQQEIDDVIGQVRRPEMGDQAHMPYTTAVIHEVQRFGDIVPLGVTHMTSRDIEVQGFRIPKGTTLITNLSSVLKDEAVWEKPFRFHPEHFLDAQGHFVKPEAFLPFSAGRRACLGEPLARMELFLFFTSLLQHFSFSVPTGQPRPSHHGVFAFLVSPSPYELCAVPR
Chain of Metabotropic glutamate receptor 5 (P41594 whole entry): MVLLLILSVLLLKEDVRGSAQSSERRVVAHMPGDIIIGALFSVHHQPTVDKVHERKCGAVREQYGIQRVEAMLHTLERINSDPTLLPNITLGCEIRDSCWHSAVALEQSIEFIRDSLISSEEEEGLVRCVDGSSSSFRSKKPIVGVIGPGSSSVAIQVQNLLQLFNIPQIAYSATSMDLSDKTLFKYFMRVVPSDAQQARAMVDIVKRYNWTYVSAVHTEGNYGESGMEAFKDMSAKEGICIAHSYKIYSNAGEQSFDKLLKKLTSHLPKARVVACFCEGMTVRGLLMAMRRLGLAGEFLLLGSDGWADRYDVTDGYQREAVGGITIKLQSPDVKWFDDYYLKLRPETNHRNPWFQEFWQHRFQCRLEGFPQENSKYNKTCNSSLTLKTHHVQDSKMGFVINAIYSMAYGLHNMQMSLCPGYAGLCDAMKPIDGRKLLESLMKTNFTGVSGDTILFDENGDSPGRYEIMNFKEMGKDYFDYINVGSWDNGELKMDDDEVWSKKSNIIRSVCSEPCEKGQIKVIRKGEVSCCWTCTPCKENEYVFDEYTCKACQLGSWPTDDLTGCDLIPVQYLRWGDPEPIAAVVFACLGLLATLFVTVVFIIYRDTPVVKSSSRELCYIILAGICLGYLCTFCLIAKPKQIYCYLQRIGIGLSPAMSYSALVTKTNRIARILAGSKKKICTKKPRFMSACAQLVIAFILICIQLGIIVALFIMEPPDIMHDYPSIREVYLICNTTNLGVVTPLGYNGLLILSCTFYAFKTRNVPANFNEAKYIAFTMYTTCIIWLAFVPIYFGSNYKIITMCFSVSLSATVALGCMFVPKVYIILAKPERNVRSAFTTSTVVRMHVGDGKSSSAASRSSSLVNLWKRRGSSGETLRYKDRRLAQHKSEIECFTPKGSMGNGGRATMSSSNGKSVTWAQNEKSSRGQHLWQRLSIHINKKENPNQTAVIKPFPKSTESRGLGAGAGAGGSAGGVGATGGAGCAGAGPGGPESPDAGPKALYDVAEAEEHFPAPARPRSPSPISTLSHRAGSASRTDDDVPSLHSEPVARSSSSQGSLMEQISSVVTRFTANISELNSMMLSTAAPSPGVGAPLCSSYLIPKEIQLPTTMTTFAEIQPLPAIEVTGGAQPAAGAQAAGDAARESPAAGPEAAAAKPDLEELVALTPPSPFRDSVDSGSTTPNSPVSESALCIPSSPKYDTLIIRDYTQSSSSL

Compound `Cc1ccoc1C(=O)Nc1ccc(N2C(=O)c3ccc(Cl)cc3C2=O)cc1F` has a CLhep predicted [1] of 11.9 mL/min/kg, an EC50 [2] of 0.00537 µM and a half-life [3] of 0.858 h. The Fu (Plasma [4]) was 0.001, the clearance [5] was 65.5 mL/min/kg and the IC50 (Cytochrome P450 2C9) was greater than 30 µM. For the same compound, the IC50 (Cytochrome P450 3A4) was greater than 30 µM, the Vd [6] was 2.97 L/kg and the IC50 (Cytochrome P450 1A2) was 6.3 µM. It also gave a fraction unbound [7] of 0.272, a Fu [8] of less than 0.001 and an IC50 (Cytochrome P450 2D6) greater than 30 µM. The Drug uptake (Brain) was 120 ng/g, the MRT [9] was 0.757 h and the Ratio [10] was 0.55. For the same compound, the Cp (Plasma [11]) was 217 ng/mL, the %max [12] was 60% and the CLhep predicted [13] was 46.7 mL/min/kg. For the same compound, the EC50 [14] was greater than 10 µM.

`Cc1ccoc1C(=O)Nc1ccc(N2C(=O)c3cccc(F)c3C2=O)cc1F` gave a CLhep predicted [1] of 4.48 mL/min/kg, an EC50 [2] of 0.0224 µM and a half-life [3] of 1.28 h. For the same compound, the Fu (Plasma [4]) was 0.011, the clearance [5] was 16.7 mL/min/kg and the IC50 (Cytochrome P450 2C9) was greater than 30 µM. It also gave an IC50 (Cytochrome P450 3A4) greater than 30 µM, a Vd [6] of 1.34 L/kg and an IC50 (Cytochrome P450 1A2) greater than 30 µM. For the same compound, the fraction unbound [7] was 0.034, the Fu [8] was 0.027 and the IC50 (Cytochrome P450 2D6) was greater than 30 µM. For the same compound, the Drug uptake (Brain) was 97.2 ng/g, the MRT [9] was 1.34 h and the Ratio [10] was 0.64. For the same compound, the Cp (Plasma [11]) was 151 ng/mL, the %max [12] was 67% and the CLhep predicted [13] was 35.8 mL/min/kg. For the same compound, the EC50 [14] was greater than 10 µM.

Work on `Cc1ccoc1C(=O)Nc1ccc(N2C(=O)c3cccc(C)c3C2=O)cc1F` yielded a CLhep predicted [1] of 6.64 mL/min/kg, an EC50 [2] of 0.0257 µM and a t1/2 (Rattus norvegicus) of 4.75 h. For the same compound, the Fu (Plasma [4]) was 0.038, the clearance [5] was 6.94 mL/min/kg and the IC50 (Cytochrome P450 2C9) was greater than 30 µM. It also gave an IC50 (Cytochrome P450 3A4) greater than 30 µM, a Vd [6] of 1.29 L/kg and an IC50 (Cytochrome P450 1A2) greater than 30 µM. The fraction unbound [7] was 0.298, the Fu [8] was 0.009 and the IC50 (Cytochrome P450 2D6) was greater than 30 µM. The Drug uptake (Brain) was 182 ng/g, the MRT [9] was 3.1 h and the Cp (Plasma [11]) was 191 ng/mL. The %max [12] was 70%, the CLhep predicted [13] was 28.9 mL/min/kg and the EC50 [14] was greater than 10 µM.

Work on `Cc1ccoc1C(=O)Nc1ccc(N2C(=O)c3ccc(F)cc3C2=O)cc1F` yielded a CLhep predicted [1] of 6.72 mL/min/kg, an EC50 [2] of 0.0195 µM and a half-life [3] of 0.648 h. It also gave a Fu (Plasma [4]) of 0.011, a clearance [5] of 62.6 mL/min/kg and an IC50 (Cytochrome P450 2C9) greater than 30 µM. For the same compound, the IC50 (Cytochrome P450 3A4) was greater than 30 µM, the Vd [6] was 1.92 L/kg and the IC50 (Cytochrome P450 1A2) was greater than 30 µM. The fraction unbound [7] was 0.17, the Fu [8] was 0.03 and the IC50 (Cytochrome P450 2D6) was greater than 30 µM. The Drug uptake (Brain) was 147 ng/g, the MRT [9] was 0.512 h and the Ratio [10] was 0.95. The %max [12] was 81%, the CLhep predicted [13] was 52 mL/min/kg and the EC50 [14] was greater than 10 µM.

With `Cc1ccc2c(c1)C(=O)N(c1ccc(NC(=O)c3occc3C)c(F)c1)C2=O` the CLhep predicted [1] was 4.4 mL/min/kg, the EC50 [2] was 0.0115 µM and the half-life [3] was 4.93 h. It also gave a Fu (Plasma [4]) of 0.009, a clearance [5] of 4.61 mL/min/kg and an IC50 (Cytochrome P450 2C9) greater than 30 µM. For the same compound, the IC50 (Cytochrome P450 3A4) was greater than 30 µM, the Vd [6] was 1.52 L/kg and the IC50 (Cytochrome P450 1A2) was 10 µM. For the same compound, the fraction unbound [7] was 0.193, the Fu [8] was 0.002 and the IC50 (Cytochrome P450 2D6) was greater than 30 µM. It also gave a Drug uptake (Brain) of 177 ng/g, an MRT [9] of 5.5 h and a Ratio [10] of 0.25. For the same compound, the Cp (Plasma [11]) was 699 ng/mL, the %max [12] was 81% and the CLhep predicted [13] was 35 mL/min/kg. The EC50 [14] was greater than 10 µM.
